High-throughput results: PubChem, several laboratories
In the library only some 2.2% were active in any assay of this set; here they are far more common.
NR2E3 ag-1 – inhibitors of NR2E3-RetCOR corepressor binding, primary screen, NR2E3 agonist project, biochemical, TR-FRET, GST-NR2E3, biotin-RetCOR. inhibition of corepressor binding, % at 4.78 µM. 1536-well. actives 0.12% (n = 320,000);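 active = percent inhibition above the cutoff of mean plus 3 SD of all tested compounds, set per screening campaign, cut at about 20% in these data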
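Test system – NR2E3–RetCOR corepressor complex · Quantity – NR2E3 fusion 1.35 nM · Buffer or medium – Tris pH 7.5 · Incubation – Compound–protein incubation for 5 h at 4 °C · Technique – TR-FRET, Eu(K)-anti-GST donor, streptavidin-D2 acceptor, ex 340, em 617/671 nm · Evaluation – percent inhibition of 671/617 nm emission ratio versus biotin and DMSO controls · Plate – 1536-well format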
FXN GAA850 act – FXN promoter activators, primary screen, cell-based, luciferase luminescence, HEK293 lucGAA850. HEK293 lucGAA850 FXN promoter luciferase reporter, 24 h; percent of 10 µM SAHA response. activation, % at 6 µM. actives 0.56% (n = 360,000). AID 540364, 2011;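 active = activation above the average of all compounds screened plus 3 SD, cutoff fixed separately per campaign, cut at about 7.5% in these data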
NR2E3 ag-2 – NR2E3 agonists in two-hybrid cells, primary screen, cell-based, luminescence, CHO-S, Gal4-NCOR/VP16-NR2E3 | Photoreceptor-specific nuclear receptor (Homo sapiens), Q9Y5X4 | luciferase | inhibition of corepressor binding, % at 3.98 µM | actives 0.35% (n = 360,000) | AID 602229, 2012;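 active = inhibition above the mean of all tested compounds plus 3 SD, cut at about 70% in these data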;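 note: higher means lower luciferase signal from less NR2E3 corepressor binding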
HIV Env fusion – inhibitors of HIV-1 Env-driven cell-cell fusion, primary screen, HeLa-JRFL effector, CEM21 target cells, luciferase; inhibition, % at 12.3 µM; actives 1.1% (n = 360,000); AID 651610, 2012;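 active = mean replicate inhibition score of at least 50 and every replicate individually at or above 50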
V-ATPase pH – regulators of yeast V-ATPase proton pumping, primary screen, pHLuorin cytosolic pH fluorescence; S. cerevisiae; response, % at 10 µM; actives 0.37% (n = 350,000); AID 504577, 2011; in the data active = response mostly above about 7.3%, no sharp cut-off; inactive = mostly below about 5.4%; note: actives read high
GalR3 antag – GalR3 antagonists in HEK293 cells, primary screen, cell-based, fluorescence readout; HEK293 GalR3-CNG cAMP membrane potential fluorescence; galR3 body fused to GalR1 C-terminus; inhibition, % at 3 µM; actives 0.44% (n = 360,000);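 active = inhibition above the screen-wide average plus 3 SD, cut at about 13% in these data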;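 note: forskolin and galanin both at EC90 stimulate the cells; cAMP rise reported by CNG channel membrane potential dye signal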
Target sequence (O60755 1-299 limits assumed): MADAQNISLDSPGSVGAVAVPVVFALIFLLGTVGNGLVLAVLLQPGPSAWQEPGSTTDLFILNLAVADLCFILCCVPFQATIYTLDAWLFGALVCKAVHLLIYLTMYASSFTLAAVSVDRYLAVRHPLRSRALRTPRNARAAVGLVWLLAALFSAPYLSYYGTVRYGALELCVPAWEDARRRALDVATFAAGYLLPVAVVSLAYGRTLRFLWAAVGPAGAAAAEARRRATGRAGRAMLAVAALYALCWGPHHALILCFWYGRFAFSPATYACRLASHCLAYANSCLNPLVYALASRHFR
Each line names hits and unclear results; the compound was inactive in the other large screens; [ ] = dose if it differs, or a comment.

COc1ccc(NC(=O)Nc2ccc3c(c2)[C@H]2C[C@H](CC(=O)NCc4ccccc4F)O[C@H](CO)[C@H]2O3)cc1	none (no result: NR2E3 ag-1, FXN GAA850 act, NR2E3 ag-2, V-ATPase pH, GalR3 antag)
c1ccc(-c2csc3ncnc(NCCCN4CCOCC4)c23)cc1	none (no result: HIV Env fusion)
COc1ccc([C@H]2CC(=O)C=C(c3cccc(C(C)C)c3)C2)cc1OC	HIV Env fusion 63
C[C@H]1CN([C@@H](C)CO)C(=O)CCCn2cc(nn2)CO[C@@H]1CN(C)Cc1ccc2c(c1)OCCO2	none (no result: NR2E3 ag-1, FXN GAA850 act, NR2E3 ag-2, V-ATPase pH, GalR3 antag)
Cc1[nH]c2ccccc2c1C(=O)/C=C\c1ccccc1Cl	none
Cc1c(C)n(-c2ccccc2)c2ncnc(NCCCN(C)C)c12	none
COc1ccc(/C=C2\CCCC3C2=NN(C(=O)c2scnc2C)C3c2ccc(OC)c(OC)c2)cc1OC (stereo not drawn)	HIV Env fusion 66
Cc1ccc(OCc2cc(C(=O)NCC3COCCO3)no2)cc1C (stereo not drawn)	none
OCCCNc1ncnc2scc(-c3ccc(Cl)cc3)c12	HIV Env fusion 62 (no result: NR2E3 ag-1)
CCc1ccc(N(C(=O)Cn2nnc(-c3ccccc3)n2)C(C(=O)NC2CCCCC2)c2ccccn2)cc1 (stereo not drawn)	HIV Env fusion 79.7
COc1ccc(S(=O)(=O)N[C@@H]2CC[C@@H](CC(=O)N3CCN(c4ccccc4)CC3)O[C@@H]2CO)cc1	none (no result: NR2E3 ag-1, FXN GAA850 act, NR2E3 ag-2, V-ATPase pH, GalR3 antag)
C[C@H](CO)N1C[C@H](C)[C@@H](CN(C)S(C)(=O)=O)Oc2ccc(NC(=O)CCCCCC(=O)Nc3ccccc3N)cc2CC1=O	none (no result: NR2E3 ag-1, FXN GAA850 act, NR2E3 ag-2, V-ATPase pH, GalR3 antag)
CN(C)c1ccc2nc3ccc(=O)cc-3sc2c1	HIV Env fusion 65.8 (no result: NR2E3 ag-1)
Cc1ccc(C)n1-c1cccc(C(=O)O)c1	NR2E3 ag-1 32.7 (no result: FXN GAA850 act, NR2E3 ag-2, HIV Env fusion, V-ATPase pH, GalR3 antag)
CN(C)c1ccc2c(c1)[C@@H]1C[C@@H](CC(=O)NCc3ccncc3)O[C@H](CO)[C@@H]1O2	none (no result: NR2E3 ag-1, FXN GAA850 act, NR2E3 ag-2, V-ATPase pH, GalR3 antag)
COc1ccc(-c2n(Cc3ccccc3)c3ccccc3[n+]2Cc2ccccc2)cc1	HIV Env fusion 70
O=C(CNC(=O)c1sc2ccccc2c1Cl)NCc1ccc(F)cc1	V-ATPase pH 17.9
COc1ccc(-c2cc3nc(C)n(N)c(=O)c3s2)cc1	HIV Env fusion 84
CCN(c1ccccc1)S(=O)(=O)c1ccc(C(=O)Nc2c(C)n(C)n(-c3ccccc3)c2=O)cc1	HIV Env fusion 57 (no result: NR2E3 ag-1)
CN(C)Cc1cn(CC[C@H]2CC[C@@H](NC(=O)Nc3ccc4c(c3)OCO4)[C@@H](CO)O2)nn1	none (no result: NR2E3 ag-1, FXN GAA850 act, NR2E3 ag-2, V-ATPase pH, GalR3 antag)
C[C@H]1CN([C@@H](C)CO)C(=O)Cc2cc(NC(=O)Nc3ccc(C(F)(F)F)cc3)ccc2O[C@@H]1CN(C)Cc1ccc(C(=O)Nc2ccccc2N)cc1	none (no result: NR2E3 ag-1, FXN GAA850 act, NR2E3 ag-2, V-ATPase pH, GalR3 antag)
COc1ccc(S(=O)(=O)N2CCC(O)(c3ccc(Cl)cc3)CC2)cc1	none
COc1ccc2c(c1)[C@H]1[C@H](CO2)[C@H](c2ccccc2)[C@]2(C)C(=O)Nc3cc(OC)c(OC)cc3C(=O)N12	HIV Env fusion 102
CNC[C@@H]1Oc2ccc(NC(=O)C3CCCCC3)cc2CC(=O)N([C@@H](C)CO)C[C@@H]1C	none (no result: NR2E3 ag-1, FXN GAA850 act, NR2E3 ag-2, V-ATPase pH, GalR3 antag)
O=S(=O)(Nc1ncccn1)c1ccc(-n2cnnn2)cc1	V-ATPase pH 9.5
Cc1nc2cc(-c3ccccc3)sc2c(=O)n1N	HIV Env fusion 64
C=CCNC(=O)C1CCC(CNc2nc(=S)[nH]c3ccccc23)CC1 (stereo not drawn)	none
Cc1ccc(S(=O)(=O)N[C@@H]2CC[C@H](CCNC(=O)c3ccccc3F)O[C@H]2CO)cc1	HIV Env fusion 66[16.7 µM] (no result: NR2E3 ag-1, FXN GAA850 act, NR2E3 ag-2, V-ATPase pH, GalR3 antag)
COC(=O)Cn1c(O)c(N=NC(=O)CNC(=O)c2ccc3c(c2)OCCO3)c2ccccc21	none
COc1ccc(CCn2c(C)cc(C(=O)CSc3nc(N)cc(=O)[nH]3)c2C)cc1	HIV Env fusion 70
CC(C(=O)c1ccc(-c2ccccc2)cc1)[n+]1ccccc1 (stereo not drawn)	HIV Env fusion 46
